Measurements gathered from unrelated publications.
Each line is one published result; the experiments were not run side by side.
Target: Vascular endothelial growth factor receptor 2 (KDR, Homo sapiens, UniProt P35968)

COc1ccc(C=NNC(=O)c2sc(Nc3ccccc3)c(C(=O)Nc3ccc(OC)cc3)c2NC(C)=O)cc1  remaining activity (enzyme activity, inhibitor; 100 µM): 35.1%
CS(=O)(=O)NCC[C@H](NC(=O)c1cncc2c1cnn2-c1ccc(F)cc1)c1ccnc(S(C)(=O)=O)c1  remaining binding (cell-free assay, competition with immobilised ligand; 1 µM): 100%
COc1ccc(COc2ccc(Cc3cnc(N)nc3N)cc2OC)cc1  remaining signal (cell-free assay; 0.5 µM): 109%
Cc1ccc(NC(=O)c2ccc(C)c(C(F)(F)F)c2)cc1C#Cc1nn(C2CCC(O)CC2)c2ncnc(N)c12 (stereo not shown)  remaining signal (cell-free assay; 10 µM): 2%
COc1cc(-c2cn(C3CCc4ccccc4N(CC(F)(F)F)C3=O)nn2)ccc1-n1ccc(C)n1 (stereo not shown)  remaining binding (cell-free assay, competition with immobilised ligand; 1 µM): 79%
Cc1ccc(C(=O)Nc2ccc(CN3CCN(C)CC3)c(C(F)(F)F)c2)cc1C#Cc1cnc2cccnn12  remaining signal (cell-free assay; 23.5 nM): 15%
CCOc1cc(-c2nncn2C)ccc1Nc1ncc2cc(C)nc(NCC(C)(C)C)c2n1  inhibition (enzyme activity, inhibitor, FRET; 1 µM): < 15%
O=C1Nc2ccc(Br)cc2/C1=C/c1cc2c([nH]1)CCCC2  remaining signal (cell-free assay; 0.5 µM): 70.9%
N#Cc1ccc(Nc2ccc3[nH]c(=O)[nH]c3c2)c(Cl)c1  remaining binding (cell-free assay, competition with immobilised ligand; 1 µM): 99%
O=C1NC(=O)c2cc(Nc3ccc(F)cc3)c(Nc3ccc(F)cc3)cc21  remaining signal (cell-free assay; 0.5 µM): 97.9%
CSc1nc(C)c(-c2ccnc(Nc3ccc(N4CCOCC4)cc3)c2)[nH]1  inhibition (enzyme activity, inhibitor; 10 µM): 95.1%
COc1ccc(NC(=O)c2c(Nc3ccccc3)sc(C(=O)NN=Cc3ccc(Cl)cc3)c2NC(C)=O)cc1  remaining activity (enzyme activity, inhibitor; 10 nM): 96.1%
Cc1c(NC(=O)c2cc(C(N)=O)nc3cc(F)ccc23)c(C(F)(F)F)nn1Cc1ccc(C(C)(C)C)cc1  remaining binding (cell-free assay, competition with immobilised ligand; 1 µM): 100%
COc1ccc(NC(=O)c2c(Nc3ccccc3)sc(C(=O)NN=Cc3cc(OC)c(OC)c(OC)c3)c2NC(C)=O)cc1  remaining activity (enzyme activity, inhibitor; 10 µM): 71.1%
CC(=O)Nc1c(C(C)=O)c(=O)n(C)c2nc(-c3ccc(Cl)cc3Cl)c(-c3ccc(Cl)cc3)cc12  remaining binding (cell-free assay, competition with immobilised ligand; 1 µM): 94%
COc1cc2ncnc(Nc3ccc(Oc4ccccc4)c(C)c3C)c2cc1OC  inhibition (enzyme activity, inhibitor; 1 µM): 16%
CCCCN(CCCC)C(=O)CN1C[C@H](c2cc(OC)c3c(c2)OCO3)[C@@H](C(=O)O)[C@@H]1CC(C)(C)CCC  remaining binding (cell-free assay, competition with immobilised ligand; 1 µM): 88.7%
COc1ccc(NC(=O)c2c(Nc3ccccc3)sc(C#N)c2NC(=O)CNc2ccc(Br)cc2)cc1  remaining activity (enzyme activity, inhibitor; 10 µM): 35.4%
CNC(=O)c1c(C)oc2cc(Oc3ncnc4cc(OC)c(OC)cc34)ccc12  inhibition (enzyme activity, inhibitor; 0.1 µM): 89.9%
CN(C)C1CCN(CC#Cc2nn(C3CCCC3)c3nc(NCc4ccccc4)ncc23)C1 (stereo not shown)  inhibition (enzyme activity, inhibitor, FRET; 1 µM): 14%
CCCS(=O)(=O)Nc1ccc(F)c(C(=O)c2c[nH]c3ncc(-c4ccc(Cl)cc4)cc23)c1F  inhibition (enzyme activity, inhibitor; 1 µM): < 20%
O=C(O)c1cc(-c2ccc(C3CCNCC3)cc2)c2ccc(-c3ccc(C(F)(F)F)cc3)cc2c1  remaining binding (cell-free assay, competition with immobilised ligand; 1 µM): 100%
COc1ccc(NC(=O)c2c(Nc3ccccc3)sc(C(=O)NN=Cc3ccc(OC)c(O)c3)c2NC(C)=O)cc1  remaining activity (enzyme activity, inhibitor; 0.1 µM): 83.2%
CNC(=O)c1cc2c(Oc3ccc(NC(=O)C4(C(=O)Nc5ccc(F)cc5)CC4)cc3)ccnc2cc1OC  inhibition (enzyme activity, inhibitor, radiometric; 1 µM): 82%
N#CCCc1ccc2c(c1)-c1[nH]c3ccc([N+](=O)[O-])cc3c1CC(=O)N2  remaining signal (cell-free assay; 0.5 µM): 75.5%
COc1ccc(NC(=O)c2c(Nc3ccccc3)sc(C#N)c2NC(=O)CNc2ccc([N+](=O)[O-])cc2)cc1  remaining activity (enzyme activity, inhibitor; 10 nM): 98%
CC/C(=N\NC(=O)NCc1cccc(O)c1)c1ccc(O)c(C)c1O  inhibition (enzyme activity, inhibitor; 0.1 µM): 2.7%
COc1ccc(NC(=O)c2c(Nc3ccccc3)sc(C#N)c2NC(=O)CNc2ccc(Cl)cc2)cc1  remaining activity (enzyme activity, inhibitor; 0.1 µM): 61.3%
COc1ccc(-c2cnc3c(-c4ccsc4)cnn3c2)cc1  remaining signal (cell-free assay; 0.5 µM): 79.8%
Cc1c[nH]c2nccc(Oc3c(F)cc(Nc4cc(Cl)nc(N)n4)cc3F)c12  remaining binding (cell-free assay, competition with immobilised ligand; 0.1 µM): 81%
CS(=O)(=O)Nc1cccc(-c2csc(NC(=O)CSc3nc4nccnc4c(=O)n3CCc3ccccc3)n2)c1  inhibition (enzyme activity, inhibitor; 10 µM): 0%
